# Assay results: PubChem BioAssay
# Calls of active or inactive are those of the source.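 How the source made its calls, unless noted: active means fluorescence slope higher than the sample average by over 3 SD (cut at about -0.22 in these data, passing the limit was not always enough); inactive means the rest.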
# Key:
# [1] = inhibitors of TNFa-induced NFkB p65 translocation, primary screen, imaging, HUVEC, MLSMR starter and 10KST1 sets (AID 438;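 active means inhibition above 20% together with a positive visual image hit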;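 further: compound added about 3h40 before a 20 min TNFalpha stimulation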;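 on inhibition: signal is the nuclear over cytoplasmic p65 intensity ratio per well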); details: HUVEC TNFa-induced p65 nuclear translocation; cell count: measured here: nuclei count (cytotoxicity indicator), at 2.08 µM; inhibition: at 2 µM, stronger effect = higher value, 0% TNFa-plus-vehicle, 100% no-TNFa wells
# [2] = endothelial E-selectin expression blockers – imaging, HUVEC, immunofluorescence, MLSMR starter and 10KST1 sets, primary screen (AID 487;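 active means visually confirmed hit in the image check and inhibition above 20%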;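 on inhibition: signal is fraction of cell area covered by stained E-selectin grains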;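 on nuclei count: 100% = median nuclei count of all wells on the same plate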); details: HUVEC TNFalpha-induced E-selectin immunofluorescence imaging, at 2 µM; inhibition: stronger effect = higher value; nuclei count: measured here: cell number, toxicity
# [3] = Primary imaging screen for DUSP6 inhibitors that restore phospho-Erk in transfected HeLa cells, chemical complementation (AID 609;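 active means compounds giving at least 50% inhibition in the cell-based MKP-3 phosphatase rescue imaging test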;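 on inhibition: phospho-Erk level distribution per well compared with pooled transfected vehicle control wells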); details: HeLa MKP-3 transfected, phospho-Erk imaging KS statistic, at 10 µM, cells stimulated with TPA for 15 min
# [4] = biological target: Dual specificity protein phosphatase 6 (Homo sapiens) (UniProt Q16828); assay: as above; details: HeLa MKP-3 transfected, phospho-Erk imaging KS statistic; at 10 µM; stronger effect = higher value; cells stimulated with TPA for 15 min
# [5] = biological target: Voltage-gated potassium channel subunit beta-2 (Rattus norvegicus) (UniProt P62483); assay: inhibitors of rat Kvbeta2 reductase activity – biochemical, NADPH fluorescence, primary screen (AID 622); details: recombinant KvBeta, 4-cyanobenzaldehyde reduction, at 10 µM, stronger effect = higher value;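 further: slope of raw intensity against log time taken from 70 to 1610 s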
# [6] = biological target: Voltage-gated potassium channel subunit beta-2 (Rattus norvegicus) (UniProt P62483); assay: enhancers of rat Kvbeta2 NADPH turnover – biochemical, NADPH fluorescence, primary screen (AID 623;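 active means NADPH fluorescence slope more negative than the mean of all samples by about 3 SD, 99.7% confidence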;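 further: fluorescence intensity change per second fitted from 20 to 320 s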); details: Recombinant KvBeta, NADPH fluorescence decrease slope, 10 min; at 10 µM; stronger effect = lower value
# [7] = biological target: Muscarinic acetylcholine receptor M4 (Homo sapiens) (UniProt P08173); assay: M4-linked GIRK flux change, two-sided – cell-based, HEK293 M4/GIRK, thallium flux, BTC-AM, M4 allosteric agonist project, primary screen (AID 625;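 active means fluorescence slope after compound addition differing from the mean of all tested samples at 99.7% confidence, mostly higher but some lower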;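 further: thallium influx through GIRK channels coupled to M4 in HEK293 cells with BTC-AM dye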); details: at 10 µM, actives lie on both sides
# In short: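 Material – HEK293 cells with M4 receptor and GIRK channels · Buffer or medium – pH 7.3 thallium assay buffer · Doses – one dose, 10 µM final · Timing – cells overnight at 37 °C, BTC-AM loading 1 h, reads 2 min total · Measured by – kinetic fluorescence with BTC-AM dye · Controls – carbachol and DMSO controls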
# [8] = inhibitors of larval lipid processing in zebrafish, primary screen, whole organism, PED6 fluorescence, gall bladder and intestine (AID 686;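 active means a full or partial loss of lipid-probe fluorescence in the fish gall bladder, intestine or both, judged by eye; inactive means no fluorescence loss, or compound toxic to the fish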;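 further: larvae 5 to 7 days old with five fish per well; signal comes from phospholipase A2 cleavage of quenched PED6 carried via bile; overnight exposure to compound and PED6 before scoring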); details: Zebrafish larvae PED6 lipid processing, fluorescence scoring; screened at 20 µM (by protocol)
# In short: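 system = live zebrafish larvae aged 5-7 days, whole organism | probe or stimulus = ingested quenched lipid PED6 at 100 nM | doses = 20 µM single dose | timing = overnight exposure | detection = fluorescence microscopy with visual scoring of gall bladder and intestine | read-out = visual per-well fluorescence inhibition score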
# [9] = loss of swimming-algae plug formation – whole organism, Chlamydomonas reinhardtii, WT vs cilia-less mutant, absorbance, 96-well, primary screen (AID 463189;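 active means inhibition at or above 50% relative to wild type and mutant plate controls; inactive means inhibition below 50%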;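 further: 0% = wild type cc124 cells in DMSO and 100% = ciliumless bld1 mutant cells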); details: Chlamydomonas reinhardtii gravitaxis, OD600 absorbance, 2 days; at 10 µM; stronger effect = higher value
# [10] = measured here: cell density z-score
# [11] = measured here: nuclear c-Myc green intensity z-score
# [12] = measured here: nuclear pErk red intensity z-score, stronger effect = higher value
# Voltage-gated potassium channel subunit beta-2 (Rattus norvegicus), sequence (P62483 whole entry, looked up): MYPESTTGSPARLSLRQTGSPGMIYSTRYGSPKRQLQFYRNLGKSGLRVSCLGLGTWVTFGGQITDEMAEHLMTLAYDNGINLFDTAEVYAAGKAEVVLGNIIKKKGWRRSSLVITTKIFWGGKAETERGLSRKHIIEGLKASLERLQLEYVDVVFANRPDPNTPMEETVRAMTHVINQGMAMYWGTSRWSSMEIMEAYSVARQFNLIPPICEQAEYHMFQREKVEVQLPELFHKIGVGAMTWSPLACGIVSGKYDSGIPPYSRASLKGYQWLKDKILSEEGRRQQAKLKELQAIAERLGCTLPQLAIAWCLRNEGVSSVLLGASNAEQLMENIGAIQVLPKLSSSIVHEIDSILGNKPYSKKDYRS
# Dual specificity protein phosphatase 6 (Homo sapiens), sequence (Q16828 whole entry, looked up): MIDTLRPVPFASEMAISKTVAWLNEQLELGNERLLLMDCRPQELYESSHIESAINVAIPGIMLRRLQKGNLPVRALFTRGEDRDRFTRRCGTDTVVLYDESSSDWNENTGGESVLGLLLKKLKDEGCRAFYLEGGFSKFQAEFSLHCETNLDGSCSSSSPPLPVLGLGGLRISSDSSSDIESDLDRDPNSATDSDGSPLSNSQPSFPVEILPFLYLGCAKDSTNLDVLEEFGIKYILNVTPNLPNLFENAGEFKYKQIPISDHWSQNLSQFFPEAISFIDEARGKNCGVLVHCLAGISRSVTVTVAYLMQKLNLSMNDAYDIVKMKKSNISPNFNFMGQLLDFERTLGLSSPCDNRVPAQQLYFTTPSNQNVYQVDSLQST
# Muscarinic acetylcholine receptor M4 (Homo sapiens), sequence (P08173 whole entry, looked up): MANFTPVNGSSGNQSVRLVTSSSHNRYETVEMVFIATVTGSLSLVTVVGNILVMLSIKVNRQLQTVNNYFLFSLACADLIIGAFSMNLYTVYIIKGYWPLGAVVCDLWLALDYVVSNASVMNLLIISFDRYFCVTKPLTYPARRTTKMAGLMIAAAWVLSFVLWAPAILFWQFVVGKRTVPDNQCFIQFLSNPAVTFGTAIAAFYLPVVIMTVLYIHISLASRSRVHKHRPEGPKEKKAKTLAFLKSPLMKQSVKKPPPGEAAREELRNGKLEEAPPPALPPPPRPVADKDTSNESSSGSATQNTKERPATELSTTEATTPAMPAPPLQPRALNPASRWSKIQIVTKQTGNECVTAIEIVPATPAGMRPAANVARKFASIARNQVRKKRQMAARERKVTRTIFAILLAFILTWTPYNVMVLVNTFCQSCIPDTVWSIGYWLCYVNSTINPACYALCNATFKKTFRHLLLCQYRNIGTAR
Compound,cell count [1],inhibition [1],inhibition [2],nuclei count [2],"z-score [3, 10]","z-score [3, 11]","z-score [3, 12]",inhibition [4],fluorescence slope [5],NADPH fluorescence slope [6],fluorescence slope [7],outcome [8],inhibition [9]
OCCOCCNc1ncnc2c1cnn2-c1ccc(Cl)cc1,578,-11.9% (inactive),-74.5% (inactive),181%,0.588,-0.286,0.737,-4.59% (inactive),-0.308 (inactive),-2.8e-05 (inactive),0.00585 (inactive),inactive,26.1% (inactive)
Cc1cc(Nc2ccc3ccccc3c2)n2ncnc2n1,503,-0.6% (inactive),56.4% (inactive),146%,-0.633,0.516,-1.5,3.97% (inactive),-0.414 (inactive),-4.4e-05 (inactive),0.00533 (inactive),inactive,-3.1% (inactive)
CC1(C)Cc2ccccc2-c2c1c(=O)n(-c1ccccc1)c1nnnn21,624,8.6% (inactive),-45% (inactive),92.5%,0.648,-0.29,-0.398,4.72% (inactive),-0.51 (inactive),-1.7e-05 (inactive),0.00444 (inactive),inactive,13.9% (inactive)
Cc1ccc(CNC(=O)c2cc3c(=O)n4ccccc4nc3n(CC3CCCO3)c2=N)cc1 (stereo unspecified),542,-11.9% (inactive),-40.3% (inactive),93.4%,-0.636,0.681,-1.25,2.71% (inactive),-0.331 (inactive),-2.1e-05 (inactive),-0.000734 (active),inactive,32.5% (inactive)
O=C1CC(NCc2ccncc2)C(=O)N1c1ccc(Cl)cc1 (stereo unspecified),479,2.2% (inactive),-20.1% (inactive),150%,0.96,-0.274,-0.794,2.71% (inactive),-0.464 (inactive),-3.3e-05 (inactive),0.00465 (inactive),inactive,25.9% (inactive)
COc1ccccc1NC(=O)CSc1nnc(-c2ccc(NC(C)=O)cc2)n1C,661,-6% (inactive),-36.2% (inactive),198%,-0.0402,-0.306,0.506,12.8% (inactive),-0.46 (inactive),-0.000106 (inactive),0.00538 (inactive),inactive,-1.17% (inactive)
COCCCNc1nc2c(c(=O)[nH]c(=O)n2C)n1CC(O)COc1ccccc1 (stereo unspecified),379,6.8% (inactive),-63.3% (inactive),128%,-0.311,-0.833,1.79,-0.608% (inactive),-0.444 (inactive),-7.9e-05 (inactive),0.00457 (inactive),inactive,23.4% (inactive)
O=C(NCCCn1ccnc1)c1cccnc1,412,-1% (inactive),-143% (inactive),187%,-0.692,0.968,-0.483,5.65% (inactive),-0.459 (inactive),-0.000144 (inactive),0.00592 (inactive),inactive,0.663% (inactive)
COc1ccc(/C(O)=C2\C(=O)C(=O)N(CCN(C)C)C2c2cccc(OC)c2OC)cc1Cl (stereo unspecified),629,-9.8% (inactive),-43.6% (inactive),170%,-0.541,-0.411,-0.226,11.4% (inactive),-0.443 (inactive),-3.1e-05 (inactive),0.00451 (inactive),inactive,10.3% (inactive)
COc1ccc(C2C(C#N)=C(N)Oc3cc(C)n(CCN4CCOCC4)c(=O)c32)cc1OC (stereo unspecified),520,-5.9% (inactive),0.9% (inactive),110%,-1.19,0.613,-1.48,-10.1% (inactive),-0.468 (inactive),-3.9e-05 (inactive),0.00521 (inactive),inactive,1.58% (inactive)
CC1(C)Cc2c(c(N3CCOCC3)nc3sc4c(=O)[nH]cnc4c23)CS1,493,-5.7% (inactive),10.3% (inactive),100%,-0.312,0.705,1.1,7.93% (inactive),-0.44 (inactive),-1.9e-05 (inactive),0.00568 (inactive),inactive,28.7% (inactive)
Cc1ccc(-n2ncc3c(NCCCOC(C)C)ncnc32)c(C)c1,586,-13.1% (inactive),45.2% (inactive),161%,-1.65,1.1,-0.077,1.42% (inactive),-0.408 (inactive),-4.3e-05 (inactive),0.00603 (inactive),inactive,39% (inactive)
CCSC1=C(C#N)C(c2cccs2)C(C(=O)OC)=C(C)N1 (stereo unspecified),704,-1% (inactive),-26.7% (inactive),161%,1.09,-0.139,-1.35,2.46% (inactive),-0.442 (inactive),-5.3e-05 (inactive),0.00541 (inactive),inactive,-1.08% (inactive)
O=C1c2ccccc2-c2onc3ccc(NCc4ccco4)c1c23,705,-2.6% (inactive),-23.9% (inactive),118%,0.599,-0.783,0.692,10.9% (inactive),-0.14 (inactive),1.2e-05 (inactive),0.000102 (inactive),active; no signal in gallbladder and intestine,-2.14% (inactive)
CCc1c(C)c2cc(Cl)c(O)c(CN3CCCCC3)c2oc1=O,634,-3.5% (inactive),6.3% (inactive),174%,0.309,0.0643,-0.532,-10.6% (inactive),-0.0112 (inactive),-2.8e-08 (inactive),0.00604 (inactive),inactive,-1.88% (inactive)
COc1cccc(C=NCCNC(=O)c2nonc2N)c1O,517,-4% (inactive),62.5% (inactive),169%,-0.652,2.61,-0.971,7.93% (inactive),-0.413 (inactive),-3.4e-05 (inactive),0.00584 (inactive),inactive,-4.89% (inactive)
COCc1[nH]nc2c1C(c1sccc1C)C(C#N)=C(N)O2 (stereo unspecified),569,-7.1% (inactive),-22.2% (inactive),170%,1.09,-0.767,0.181,8.31% (inactive),-0.488 (inactive),-2.8e-05 (inactive),0.00573 (inactive),inactive,0.653% (inactive)
CN1Cc2c(N3CCOCC3)nc(SCc3ccccc3)c(C#N)c2CC1(C)C,524,-3.1% (inactive),-101% (inactive),134%,-1.78,-0.223,-1.03,-0.584% (inactive),-0.496 (inactive),-7.5e-06 (inactive),0.00495 (inactive),inactive,17.9% (inactive)
CC(NC(=O)OCc1ccccc1)C(=O)OCN1C(=O)c2ccccc2C1=O (stereo unspecified),519,-9.1% (inactive),-64.3% (inactive),130%,0.544,-1.4,0.638,-3.97% (inactive),-0.391 (inactive),-4.8e-06 (inactive),0.00711 (inactive),inactive,28% (inactive)
CCC1CC2(C)NC(=O)c3c(sc4c3CC(C)(C)OC4)N2C1=O (stereo unspecified),497,-0.8% (inactive),-48.8% (inactive),175%,0.444,0.00352,-0.401,1.98% (inactive),-0.397 (inactive),3.9e-06 (inactive),0.00496 (inactive),inactive,31.2% (inactive)
COc1cccc(-c2nc(N3CCCCC3C)c3ccccc3n2)c1O (stereo unspecified),676,1% (inactive),32.7% (inactive),154%,-0.111,1.23,0.615,-5.62% (inactive),-0.465 (inactive),-7.5e-05 (inactive),0.0038 (inactive),inactive; toxic,9.9% (inactive)
CCOC(=O)NC(Nc1sc2c(c1C(=O)OC)CCN(C)C2)(C(F)(F)F)C(F)(F)F,614,3.1% (inactive),-20.8% (inactive),89.6%,0.751,-0.407,-0.601,16.5% (inactive),-0.501 (inactive),-3.3e-05 (inactive),0.00619 (inactive),inactive,36.6% (inactive)
CSc1nc2[nH]c3c(c2c2ncnn12)CCCC3,547,-3.6% (inactive),37.3% (inactive),171%,-0.205,-0.317,-0.0331,1.98% (inactive),-0.379 (inactive),-4.9e-05 (inactive),0.00321 (inactive),inactive,44.1% (inactive)
CCOC(=O)C(C)c1nc2ccccc2[nH]c1=O (stereo unspecified),579,-6.6% (inactive),-30.5% (inactive),164%,-0.098,0.564,0.462,1.9e-07% (inactive),-0.397 (inactive),-6.3e-05 (inactive),0.00575 (inactive),inactive,12.9% (inactive)
Cc1nc2c(c(N3CCOCC3)n1)OCC(=O)N2,562,-5.6% (inactive),-63.7% (inactive),132%,-1.14,0.329,1.34,-4.59% (inactive),-0.454 (inactive),-9.1e-05 (inactive),0.00529 (inactive),inactive,31.8% (inactive)
CCOc1ccc(C2C=C(c3ccccc3)Nc3ncnn32)cc1 (stereo unspecified),531,-1.1% (inactive),58.8% (inactive),151%,-0.603,0.992,-0.889,11.9% (inactive),-0.0438 (inactive),-6.4e-06 (inactive),0.00687 (inactive),inactive,22.6% (inactive)
Cc1cc(=O)[nH]c(COc2ccccc2)n1,687,-9.9% (inactive),-104% (inactive),162%,0.188,0.603,0.438,3.49% (inactive),-0.432 (inactive),-2e-05 (inactive),0.00544 (inactive),inactive,-9.35% (inactive)
